Measurements: ChEMBL document CHEMBL1671690, “Madurella mycetomatis is not susceptible to the echinocandin class of antifungal agents” (2010)
≈ marks a conversion by molar mass, not a printed value. Calls of active or inactive are those of the source. The calls are words filed in the database; no cut-off is given here. Numbered stars: 1 amine (or outer) side, 2 acyl side, 3 side chain; on linkers, the order of the positions; unused ones are H or OH. Bridge positions count the residues as written; N and C are the ends. Square brackets hold non-standard residues; d marks the D form. Peptide text beside a SMILES is read from it. * marks the point of attachment. hTyr(3S-OH,4S-OH,3'-OSO3H) = N[C@H](C(=O)O)[C@H](O)[C@@H](O)c1ccc(O)c(OS(=O)(=O)O)c1; pTerphenylCO(4''-OnC5H11) = CCCCCOc1ccc(-c2ccc(-c3ccc(C(=O)*)cc3)cc2)cc1; Orn(4R-OH,5R-OH) = O=C([C@H](C[C@@H](O)[C@@H](O)N[*:3])N[*:1])[*:2]; hTyr(3S-OH,4S-OH) = N[C@H](C(=O)O)[C@H](O)[C@@H](O)c1ccc(O)cc1; Pro(3S-OH,4S-Me) = C[C@H]1CN[C@H](C(=O)O)[C@H]1O; X1 = CCCCCOc1ccc(-c2cc(-c3ccc(C(=O)*)cc3)no2)cc1; Gln(3R-OH) = NC(=O)C[C@@H](O)[C@H](N)C(=O)O; Hyp = O=C(O)[C@@H]1C[C@@H](O)CN1

Assays:
[1] = Antifungal activity against Madurella mycetomatis isolate 45 by XTT assay; format: functional
How it was run: (§1)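 Ketoconazole, caspofungin and anidulafungin diluted in DMSO, micafungin in normal saline. Viability read by XTT reduction. MIC is the first concentration giving >80% spectrophotometric reduction. Done independently in triplicate.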

[2] = Antifungal activity against Madurella mycetomatis isolate 36 by XTT assay; format: functional; how it was run: as §1
[3] = Antifungal activity against Madurella mycetomatis isolate 31 by XTT assay; format: functional; how it was run: as §1
[4] = Antifungal activity against Madurella mycetomatis isolate 39 by XTT assay; format: functional; how it was run: as §1
[5] = Antifungal activity against Madurella mycetomatis isolate 64 by XTT assay; format: functional; how it was run: as §1
[6] = Antifungal activity against Madurella mycetomatis isolate 49 by XTT assay; format: functional; how it was run: as §1
[7] = Antifungal activity against Madurella mycetomatis isolate 55 by XTT assay; format: functional; how it was run: as §1
[8] = Antifungal activity against Madurella mycetomatis isolate 46 by XTT assay; format: functional; how it was run: as §1
[9] = Antifungal activity against Madurella mycetomatis isolate 68 by XTT assay; format: functional; how it was run: as §1
[10] = Antifungal activity against Madurella mycetomatis isolate 50 by XTT assay; format: functional; how it was run: as §1
[11] = Antifungal activity against Madurella mycetomatis isolate 41 by XTT assay; format: functional; how it was run: as §1
[12] = Antifungal activity against Madurella mycetomatis isolate 73 by XTT assay; format: functional; how it was run: as §1
[13] = Antifungal activity against Madurella mycetomatis isolate 83 by XTT assay; format: functional; how it was run: as §1
[14] = Antifungal activity against Madurella mycetomatis isolate 52 by XTT assay; format: functional; how it was run: as §1
[15] = Antifungal activity against Madurella mycetomatis isolate 43 by XTT assay; format: functional; how it was run: as §1
[16] = Antifungal activity against Madurella mycetomatis isolate 54 by XTT assay; format: functional; how it was run: as §1
[17] = Antifungal activity against Madurella mycetomatis isolate 35 by XTT assay; format: functional; how it was run: as §1
[18] = test system: Aspergillus fumigatus; assay: Antifungal activity against Aspergillus fumigatus ATCC 204305 by XTT assay; format: functional; settings: for minimal effective concentration: read-out: MEC
How it was run: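 XTT viability assay in RPMI, run independently in triplicate, with a conidial inoculum. Twofold dilutions from 0.007 to 128 mg/liter for echinocandins and 0.016 to 16 mg/liter for KTZ. Drugs dissolved in DMSO, except micafungin in normal saline. MIC is the first concentration giving more than 80% spectrophotometric reduction. MEC is the first concentration with altered growth.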

[19] = test system: Madurella mycetomatis; assay: Inhibition of beta-1,3-D-glucan synthesis in Madurella mycetomatis isolate 55 after 7 days by […] assay; format: functional
How it was run: (§2)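 A hyphal suspension in RPMI was exposed to drug in tubes for 7 days at 37°C. Mycelium was freeze-dried, taken up in 1 M NaOH, probe-sonicated for 15 s and held at 52°C for 30 min. Glucan was measured by aniline blue fluorescence with curdlan as standard, then scaled to viable cells from XTT relative to growth control. Results are means with standard deviation.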

[20] = test system: Aspergillus fumigatus; assay: Inhibition of beta-1,3-D-glucan synthesis in Aspergillus fumigatus ATCC 204305 after 48 hrs by […] assay; format: functional, organism-based
How it was run: as §2, with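 “conidial” for “hyphal”, “48 h.” for “7 days at 37°C.”, “corrected” for “scaled”, “by XTT.” for “from XTT relative to growth control.”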

| Structure (SMILES) | MIC [1] [µg/mL] | MIC [2] [µg/mL] | MIC [3] [µg/mL] | MIC [4] [µg/mL] | MIC [5] [µg/mL] | MIC [6] [µg/mL] | MIC [7] [µg/mL] | MIC [8] [µg/mL] | MIC [9] [µg/mL] | MIC [10] [µg/mL] | MIC [11] [µg/mL] | MIC [12] [µg/mL] | MIC [13] [µg/mL] | MIC [14] [µg/mL] | MIC [15] [µg/mL] | MIC [16] [µg/mL] | MIC [17] [µg/mL] | MIC [18] [µg/mL] | minimal effective concentration [18] [µg/mL] | inhibition [19] | also measured |
| --- | --- | --- | --- | --- | --- | --- | --- | --- | --- | --- | --- | --- | --- | --- | --- | --- | --- | --- | --- | --- | --- |
| CC(=O)N1CCN(c2ccc(OCC3COC(Cn4ccnc4)(c4ccc(Cl)cc4Cl)O3)cc2)CC1 (configuration not stated) | 0.25 (≈ 0.47 µM) | 0.063 (≈ 0.119 µM) | 0.063 (≈ 0.119 µM) | 0.031 (≈ 0.0583 µM) | 0.063 (≈ 0.119 µM) | 0.031 (≈ 0.0583 µM) | 0.25 (≈ 0.47 µM) | 0.016 (≈ 0.0301 µM) | 0.125 (≈ 0.235 µM) | 0.063 (≈ 0.119 µM) | 0.125 (≈ 0.235 µM) | 0.063 (≈ 0.119 µM) | 0.125 (≈ 0.235 µM) | 0.25 (≈ 0.47 µM) | 0.063 (≈ 0.119 µM) | 0.031 (≈ 0.0583 µM) | 1 (≈ 1.88 µM) |  |  |  |  |
| CCCCCOc1ccc(-c2ccc(-c3ccc(C(=O)N[C@H]4C[C@@H](O)[C@@H](O)NC(=O)[C@@H]5[C@@H](O)[C@@H](C)CN5C(=O)[C@H]([C@@H](C)O)NC(=O)[C@H]([C@H](O)[C@@H](O)c5ccc(O)cc5)NC(=O)[C@@H]5C[C@@H](O)CN5C(=O)[C@H]([C@@H](C)O)NC4=O)cc3)cc2)cc1 [ANIDULAFUNGIN] ({pTerphenylCO(4''-OnC5H11)}-[Orn(4R-OH,5R-OH)]T[Hyp][hTyr(3S-OH,4S-OH)]T[Pro(3S-OH,4S-Me)]; lactam 1-C) | > 128 | > 128 | > 128 | > 128 | > 128 | > 128 | > 128 | > 128 | > 128 | > 128 | 0.5 (≈ 0.438 µM) | > 128 | > 128 | > 128 | > 128 | > 128 | > 128 | > 128 | < 0.007 | inactive | inhibition [20]: inactive |
| CC[C@H](C)C[C@H](C)CCCCCCCCC(=O)N[C@H]1C[C@@H](O)[C@@H](NCCN)NC(=O)[C@@H]2[C@@H](O)CCN2C(=O)[C@H]([C@H](O)CCN)NC(=O)[C@H]([C@H](O)[C@@H](O)c2ccc(O)cc2)NC(=O)[C@@H]2C[C@@H](O)CN2C(=O)[C@H]([C@@H](C)O)NC1=O [CASPOFUNGIN] | 64 (≈ 58.5 µM) | 128 (≈ 117 µM) | 64 (≈ 58.5 µM) | 64 (≈ 58.5 µM) | 64 (≈ 58.5 µM) | 32 (≈ 29.3 µM) | 128 (≈ 117 µM) | 64 (≈ 58.5 µM) | 64 (≈ 58.5 µM) | 128 (≈ 117 µM) | 16 (≈ 14.6 µM) | 64 (≈ 58.5 µM) | 128 (≈ 117 µM) | 128 (≈ 117 µM) | 128 (≈ 117 µM) | 64 (≈ 58.5 µM) | 128 (≈ 117 µM) | 128 (≈ 117 µM) | 0.125 | inactive |  |
| CCCCCOc1ccc(-c2cc(-c3ccc(C(=O)N[C@H]4C[C@@H](O)[C@@H](O)NC(=O)[C@@H]5[C@@H](O)[C@@H](C)CN5C(=O)[C@H]([C@H](O)CC(N)=O)NC(=O)[C@H]([C@H](O)[C@@H](O)c5ccc(O)c(OS(=O)(=O)O)c5)NC(=O)[C@@H]5C[C@@H](O)CN5C(=O)[C@H]([C@@H](C)O)NC4=O)cc3)no2)cc1 [MICAFUNGIN] (X1-[Orn(4R-OH,5R-OH)]T[Hyp][hTyr(3S-OH,4S-OH,3'-OSO3H)][Gln(3R-OH)][Pro(3S-OH,4S-Me)]; lactam 1-C) | > 128 | > 128 | > 128 | > 128 | > 128 | > 128 | > 128 | > 128 | > 128 | > 128 | 8 (≈ 6.3 µM) | > 128 | 128 (≈ 101 µM) | > 128 | 128 (≈ 101 µM) | > 128 | > 128 |  |  | inactive | inhibition [20]: inactive |
